The nature of series [1]: Tmax in Sprague-Dawley rat liver at 10 mg equivalents/kg, po after 0.25 to 12 hrs. The format is ADME, organism-based. The procedure, abridged:
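Fed male Sprague-Dawley rats given a single oral dose of 10 mg equiv/kg as 2 mg equiv/mL in 10% hydroxypropyl-β-cyclodextrin. Plasma, CSF, kidney, liver, and cortex and striatum from nonperfused brains sampled from 0.25 to 12 h.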

A further series has as its system Plasma. The series is described as follows: Dose normalized AUC (0 to infinity) in wild-type FVB/N mouse plasma at 5 mg equivalents/kg, iv by LC-MS/MS analysis. Type of series: ADME, organism-based. The following applies: in vivo. The procedure, abridged: (§1)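 Male mice given a single 5 mg equiv/kg iv bolus: FVB wild type, Bcrp(−/−), Mdr1a/b(−/−) and Mdr1a/b(−/−)/Bcrp(−/−). Brain and plasma concentration–time profiles were used to derive dose-normalized AUC (0–infinity).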

Series [2] deals with Brain. The series is described as follows: Dose normalized AUC (0 to infinity) in BCRP knock out FVB/N mouse brain at 5 mg equivalents/kg, iv by LC-MS/MS analysis. Type of series: ADME, organism-based. The following applies: in vivo. The procedure, abridged: as §1
Series [3] deals with Brain. Put plainly: Dose normalized AUC (0 to infinity) in BCRP and MDR1a knock out FVB/N mouse brain at 5 mg equivalents/kg, iv by LC-MS/MS analysis. The format is ADME, organism-based. As to conditions: in vivo. The procedure, abridged: as §1
For series [4], the system named is Rattus norvegicus. Put plainly: Inhibition of KMO in Sprague-Dawley rat striatum brain microdialysate assessed as time duration for elevation in kynurenic acid level at 10 mg/kg, po by […] analysis. Type of series: functional. The procedure, abridged:
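Freely moving Sprague-Dawley rats given 10 mg/kg po, with a microdialysis probe implanted in the striatum. Dialysate was sampled over 0–240 min for free compound and for KYN, KYNA, AA and 3-HK, quantified by LC-MS/MS. Metabolite changes were compared with t = 0 min by 2-way ANOVA.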

Series [5] relates to Rattus norvegicus. Put plainly: Inhibition of KMO in po dosed Sprague-Dawley rat plasma assessed as reduction in 3-hydroxykynurenice acid plasma level by […] analysis. The format is functional, organism-based.

The record followed here is ChEMBL document CHEMBL3407478, “Development of a series of aryl pyrimidine kynurenine monooxygenase inhibitors as potential therapeutic agents for the treatment of Huntington's disease” (J Med Chem, 2015).

Structures are written as SMILES. Activity calls are given as the source filed them. The rule behind the calls is not given here.

On to `O=C(O)c1cc(-c2ccc(OC3CC3)c(Cl)c2)ncn1`, for which, in series [1], the Tmax – broadly, the time from dosing to the highest level – is 30 min. In addition, the AUC/dose in the series with Plasma worked out at 3.1 µM·kg·h/mg; in the series on Brain [2], 0.17 µM·kg·h/mg; in the series with Brain [3], 0.23 µM·kg·h/mg. Also, the Time in the series on Rattus norvegicus [4] was found to be 60 min. In addition, the inhibition entry in the series with Rattus norvegicus [5] was “Active”.
